Results taken from ChEMBL document CHEMBL2396602, “Discovery of N-(4'-(indol-2-yl)phenyl)sulfonamides as novel inhibitors of HCV replication” (Bioorg Med Chem Lett, 2013).
Calls of active or inactive are those of the source. No cut-off for these calls is given here.

Columns and labels:
[1] = Cytotoxicity against human HuH7 cells after 2 days by MTS assay; type: cell-based, Huh-7
Procedure, shortened: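 MTS cell proliferation assay run in parallel with the luciferase replicon assay in the same genotype 1b replicon-bearing Huh7 cells (5000 cells/well, 0.5% DMSO final, 37 °C); CC50 derived.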

[2] = tested on: Hepatitis C virus; assay: Antiviral activity against Hepatitis C virus genotype 1b infected in human HuH7 cells assessed as inhibition of viral replication after 2 days by luciferase reporter gene assay; type: functional, organism-based, Hepacivirus hominis; details: Huh-7, 48 h
Procedure, shortened: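 Huh7 cells carrying a genotype 1b bicistronic HCV replicon plated at 5000 cells/well, kept subconfluent; compound added at 0.5% DMSO final, incubated at 37 °C; luciferase read after 2 days; EC50 from dose response.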

[3] = Selectivity index, ratio of CC50 for human HuH7 cells to EC50 for Hepatitis C virus subtype 1b; type: toxicity, cell-based, Huh-7; details: read-out: Ratio CC50/EC50
Procedure, shortened: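 Ratio of CC50 from the MTS assay to EC50 from the luciferase assay, both in genotype 1b bicistronic replicon Huh7 cells run in parallel.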

[4] = tested on: Hepacivirus hominis; assay: Inhibition of HCV protease up to 10 uM
[5] = tested on: Rattus norvegicus; assay: Oral bioavailability in Sprague-Dawley rat at 3 mg/kg; type: ADME, organism-based; details: in vivo
Procedure, shortened: (§1)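 Female Sprague–Dawley rats dosed with compound in PEG-300 solution, 3 mg/kg orally or 1 mg/kg intravenously; pharmacokinetic parameters derived from plasma exposure after each route.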

[6] = Cmax in Sprague-Dawley rat at 3 mg/kg, po; type: ADME, organism-based; parameters: dose 3 mg/kg, route oral; details: in vivo; procedure, shortened: as §1
[7] = tested on: Rattus norvegicus; assay: AUC (0 to infinity) in Sprague-Dawley rat at 3 mg/kg, po; type: ADME, organism-based, Plasma; parameters: dose 3 mg/kg, route oral, time infinity; details: in vivo; procedure, shortened: as §1
[8] = Volume of distribution at steady state in Sprague-Dawley rat at 1 mg/kg, iv; type: ADME, organism-based; parameters: dose 1 mg/kg, route intravenous; details: in vivo, read-out: Vdss; procedure, shortened: as §1
[9] = Half life in Sprague-Dawley rat at 1 mg/kg, iv; type: ADME, organism-based; parameters: dose 1 mg/kg, route intravenous; details: in vivo; procedure, shortened: as §1
[10] = Intrinsic clearance in human liver microsomes at 1 uM by LC/MS analysis; type: ADME, Microsome; details: read-out: CLH
Procedure, shortened: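 Compound at 1 µM incubated with human liver microsomes (0.5 mg/mL protein) for 0, 10, 20, 30 and 60 min with 1 mM EDTA, 3 mM MgCl2, 1.3 mM NADP, 3.3 mM D-glucose-6-phosphate and 1 unit/mL glucose-6-phosphate dehydrogenase.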

[11] = tested on: Hepatitis C virus; assay: Antiviral activity against Hepatitis C virus genotype 1b infected in human HuH7 cells assessed as reduction in HCV RNA after 3 days by RT-PCR analysis; type: functional, organism-based, Hepacivirus hominis; details: Huh-7, 72 h
Procedure, shortened: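 Huh7 cells with a genotype 1b monocistronic replicon seeded at 5000 cells/well; compound at 0.5% DMSO final, 37 °C; cells harvested 3 days after dosing; replicon RNA measured by real-time RT-PCR, normalised to GAPDH RNA.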

In the case of `CCOc1ccc2c(C#N)c(-c3ccc(NS(=O)(=O)CC)cc3)n(CC)c2c1`, the CC50 at 48 h [1] is reported as 42 µM and the EC50 [2] is reported as 0.53 µM.

Molecule `CCn1c(-c2ccc(C(N)=O)cc2)c(C#N)c2ccc(OC)cc21` has a CC50 at 48 h [1] greater than 100 µM and an EC50 [2] of 7.8 µM.

In the case of `CCn1c(-c2ccc(NS(=O)(=O)CC)cc2)c(C#N)c2ccc(O)cc21`, the CC50 at 48 h [1] is reported as 55 µM and the EC50 [2] is reported as 2 µM.

In the case of `CCn1c(-c2ccc(NS(=O)(=O)CC)cc2)c(C#N)c2ccccc21`, the CC50 at 48 h [1] is reported as 40 µM and the EC50 [2] is reported as 9 µM.

With `CCn1c(-c2ccc(NS(=O)(=O)CC)cc2)c(C#N)c2ccc(OC)cc21` the selectivity ratio [3] was greater than 130, the CC50 at 48 h [1] was 62 µM and the EC50 [2] was 0.47 µM.

`CCn1c(-c2ccc(NS(=O)(=O)CC)cc2)c(C#N)c2cc(F)ccc21` gave a CC50 at 48 h [1] of 39 µM and an EC50 [2] of 0.59 µM.

For `N#Cc1c(-c2ccc(NS(=O)(=O)C3CC3)cc2)n(CC2CC2)c2cc(OC(F)F)ccc12`, the inhibition [4] was “inactive”, the F [5] was 58% and the Cmax [6] was 0.77 µg/mL. It also gave an AUC [7] of 6.8 µM·h, a Vd [8] of 2.2 L/kg and a half-life [9] of 6.3 h. For the same molecule, the CLint scaled at 1 µM [10] was less than 0.06 L/h/kg, the EC50 [11] was 0.18 µM and the selectivity ratio [3] was 147. For the same molecule, the CC50 at 48 h [1] was 25 µM and the EC50 [2] was 0.17 µM.

For `CCCn1c(-c2ccc(NS(=O)(=O)C3CC3)cc2)c(C#N)c2ccc(OC(F)F)cc21`, the CC50 at 48 h [1] was greater than 100 µM and the EC50 [2] was 0.25 µM.

Work on `CCn1c(-c2ccc(NS(=O)(=O)CC)cc2)c(C#N)c2ccc(C(=O)O)cc21` yielded a CC50 at 48 h [1] greater than 100 µM and an EC50 [2] greater than 11 µM.

In the case of `CCn1c(-c2ccc(NS(=O)(=O)CC)cc2)c(C#N)c2cc(Cl)ccc21`, the CC50 at 48 h [1] is reported as 40 µM and the EC50 [2] is reported as 7.5 µM.

In the case of `CCn1c(-c2ccc(OC)cc2)c(C#N)c2ccc(OC)cc21`, the CC50 at 48 h [1] is reported as greater than 100 µM and the EC50 [2] is reported as 4.1 µM.

Molecule `CCOC(=O)Nc1ccc(-c2c(C#N)c3ccc(OC)cc3n2CC)cc1` has a CC50 at 48 h [1] of 41 µM and an EC50 [2] of 1.3 µM.

Molecule `COc1ccc(-n2cc([N+](=O)[O-])c3ccc(OC)cc32)cc1` has an EC50 [2] of 50 µM.

`CCn1c(-c2ccc(N)cc2)c(C#N)c2ccc(OC)cc21` showed a CC50 at 48 h [1] of 100 µM and an EC50 [2] of 7.7 µM.

`CCn1c(-c2ccc(NS(=O)(=O)C(C)C)cc2)c(C#N)c2cc(OC)ccc21` gave a CC50 at 48 h [1] of 36 µM and an EC50 [2] of 7.4 µM.

`CCOc1ccc(-c2c(C#N)c3ccc(OC)cc3n2CC)cc1` gave a CC50 at 48 h [1] greater than 100 µM and an EC50 [2] of 3 µM.

`CCS(=O)(=O)Nc1ccc(-c2c(C#N)c3ccc(OC(F)F)cc3n2CC2CC2)cc1` gave a CC50 at 48 h [1] of 13 µM and an EC50 [2] of 0.3 µM.

In the case of `CCn1c(-c2ccc(NS(=O)(=O)CC)cc2)c(C#N)c2ccc(OC(F)F)cc21`, the selectivity ratio [3] is reported as 69, the CC50 at 48 h [1] is reported as 20 µM and the EC50 [2] is reported as 0.29 µM.

Molecule `CCn1c(-c2ccc(NS(=O)(=O)CC)cc2)c(C#N)c2ccc(C(N)=O)cc21` has a CC50 at 48 h [1] of 55 µM and an EC50 [2] of 9 µM.

In the case of `CCn1c(-c2ccc(NS(=O)(=O)CC)cc2)c(C#N)c2ccc(OCCF)cc21`, the selectivity ratio [3] is reported as 66, the CC50 at 48 h [1] is reported as 39 µM and the EC50 [2] is reported as 0.59 µM.

Molecule `CCn1c(-c2ccc([S+](C)[O-])cc2)c(C#N)c2ccc(OC)cc21` (configuration not stated) has a CC50 at 48 h [1] of 52 µM and an EC50 [2] of 4 µM.

`CC(C)n1c(-c2ccc(NS(=O)(=O)C3CC3)cc2)c(C#N)c2ccc(OC(F)F)cc21` gave a CC50 at 48 h [1] of 13 µM and an EC50 [2] of 0.075 µM.

`CCn1c(-c2ccc(NS(=O)(=O)CC)cc2)c(C#N)c2ccc(C(F)(F)F)cc21` showed a selectivity ratio [3] of 50, a CC50 at 48 h [1] of 18 µM and an EC50 [2] of 0.36 µM.

With `CCCS(=O)(=O)Nc1ccc(-c2c(C#N)c3ccc(OC(F)F)cc3n2CC)cc1` the CC50 at 48 h [1] was 26 µM and the EC50 [2] was 0.22 µM.

`CCn1c(-c2ccc(N3CCCS3(=O)=O)cc2)c(C#N)c2ccc(OC)cc21` gave a CC50 at 48 h [1] greater than 50 µM and an EC50 [2] of 2 µM.

In the case of `CCn1c(-c2ccc(NS(=O)(=O)CC)cc2)c(C#N)c2cc(OC)c(OC)cc21`, the CC50 at 48 h [1] is reported as greater than 100 µM and the EC50 [2] is reported as 4 µM.

`N#Cc1c(-c2ccc(NS(=O)(=O)C3CC3)cc2)n(C2CCC2)c2cc(OC(F)F)ccc12` gave a CC50 at 48 h [1] of 20 µM and an EC50 [2] of 0.19 µM.

For `CCn1c(-c2ccc(NC(C)=O)cc2)c(C#N)c2ccc(OC)cc21`, the CC50 at 48 h [1] was 89 µM and the EC50 [2] was 1.3 µM.

Molecule `CCS(=O)(=O)Nc1ccc(-c2c(C#N)c3ccc(OC(F)F)cc3n2C(C)C)cc1` has a CC50 at 48 h [1] of 12 µM and an EC50 [2] of 0.2 µM.

`CCn1c(-c2ccc(O)cc2)c(C#N)c2ccc(OC)cc21` gave a CC50 at 48 h [1] of 50 µM and an EC50 [2] of 6.1 µM.

Work on `CCn1c(-c2ccc(NS(=O)(=O)CC)cc2)c(C#N)c2c(Cl)cccc21` yielded a CC50 at 48 h [1] of 55 µM and an EC50 [2] of 3.5 µM.

For `CCn1c(-c2ccc(S(C)(=O)=O)cc2)c(C#N)c2ccc(OC)cc21`, the CC50 at 48 h [1] was 42 µM and the EC50 [2] was 2.6 µM.

Work on `CCn1c(-c2ccc(NS(=O)(=O)CC)cc2)c(C#N)c2ccc(CO)cc21` yielded a CC50 at 48 h [1] of 60 µM and an EC50 [2] of 3.5 µM.

`CCn1c(-c2ccc(N3CCNS3(=O)=O)cc2)c(C#N)c2ccc(OC)cc21` gave a CC50 at 48 h [1] of 30 µM and an EC50 [2] of 0.9 µM.

In the case of `CCn1c(-c2ccc(NS(=O)(=O)CC)cc2)c(C#N)c2ccc(OC(F)(F)F)cc21`, the selectivity ratio [3] is reported as 141, the CC50 at 48 h [1] is reported as 24 µM and the EC50 [2] is reported as 0.17 µM.

With `CCn1c(-c2ccc(NS(=O)(=O)C3CC3)cc2)c(C#N)c2ccc(OC(F)F)cc21` the CC50 at 48 h [1] was 23 µM and the EC50 [2] was 0.1 µM.

Molecule `CCn1c(-c2ccc(NS(=O)(=O)CC)cc2)c(C#N)c2ccc(COC)cc21` has a CC50 at 48 h [1] greater than 100 µM and an EC50 [2] of 5 µM.

`CCn1c(-c2ccc(OC)cc2)c([N+](=O)[O-])c2ccc(OC)cc21` gave an EC50 [2] greater than 51 µM.

Work on `CCn1c(-c2ccc(NS(=O)(=O)C(C)C)cc2)c(C#N)c2ccc(OC)cc21` yielded a CC50 at 48 h [1] of 70 µM and an EC50 [2] of 0.65 µM.

`CCn1c(-c2ccc(NS(=O)(=O)CC)cc2)c(C#N)c2ccc(CN3CCOCC3)cc21` gave a CC50 at 48 h [1] of 35 µM and an EC50 [2] of 3 µM.

Work on `CC(C)S(=O)(=O)Nc1ccc(-c2c(C#N)c3ccc(OC(F)F)cc3n2CC2CC2)cc1` yielded a CC50 at 48 h [1] of 22 µM.

For `CCn1c(-c2ccc(NS(=O)(=O)C(C)C)cc2)c(C#N)c2ccc(OC(F)F)cc21`, the CC50 at 48 h [1] was 19 µM and the EC50 [2] was 0.12 µM.

For `CCn1c(-c2ccc(NC(=O)c3ccccc3)cc2)c(C#N)c2ccc(OC)cc21`, the CC50 at 48 h [1] was greater than 100 µM and the EC50 [2] was greater than 100 µM.
